Read-outs that look alike come from different tables or passages of the source.
Legend:
recombinant human GALK1 [1] = target: T1, recombinant human GALK1 (Homo sapiens, UniProt P51570); experiment: GALK1 inhibition assay; format: biochemical; settings: for IC50: luminescence GALK1-ATP-depletion assay, ATP 35 μM, galactose 100 μM; for MR (maximal % inhibition): maximal % inhibition at 57 μM compound
Outline: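 Recombinant human GALK1 was run in 1536-well format against test compound at 6 doses (3 nM – 57 μM). Reactions were started with ATP (35 μM) and galactose (100 μM), both near their K_M under these conditions. Remaining ATP was read by Kinase-Glo luminescence. Normalized concentration-response data were fitted to a four-parameter logistic to give IC50 and efficacy (maximal response).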

[2] = Stirring double-sink PAMPA permeability; format: in vitro ADME; settings: in-house at NCATS
Outline: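 Effective permeability was measured by passive diffusion in a stirring double-sink PAMPA. Sample preparation, analysis and data processing were fully automated.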

[3] = Rat liver microsome stability; format: in vitro ADME; settings: 37 °C, NADPH
[4] = Kinetic aqueous solubility; format: physicochemical; settings: kinetic aqueous solubility in PBS 7.4 buffer from a 10 mM DMSO stock
recombinant human GALK1 [5] = target: T1, recombinant human GALK1; settings: cited from earlier work

T1 sequence (P51570 whole entry): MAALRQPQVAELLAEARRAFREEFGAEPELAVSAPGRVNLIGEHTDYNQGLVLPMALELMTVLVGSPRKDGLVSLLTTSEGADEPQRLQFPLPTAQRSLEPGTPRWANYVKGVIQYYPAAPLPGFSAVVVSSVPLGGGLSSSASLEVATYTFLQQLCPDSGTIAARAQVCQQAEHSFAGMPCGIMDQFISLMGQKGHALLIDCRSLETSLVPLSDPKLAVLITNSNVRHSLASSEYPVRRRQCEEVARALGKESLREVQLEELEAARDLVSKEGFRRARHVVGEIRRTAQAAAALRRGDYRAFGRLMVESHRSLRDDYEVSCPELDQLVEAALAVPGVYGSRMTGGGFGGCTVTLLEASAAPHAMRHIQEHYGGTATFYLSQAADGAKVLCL

| SMILES | IC50 (recombinant human GALK1 [1]) [µM] | MR (maximal % inhibition) (recombinant human GALK1 [1]) [%] | Permeability [2] [nm/s] | Microsomal T1/2 [3] [m] | Solubility [4] [Ug/ml] | IC50 (recombinant human GALK1 [5]; GALK1) [µM] | Mode of inhibition (recombinant human GALK1 [5]; with respect to ATP and galactose substrate) |
| --- | --- | --- | --- | --- | --- | --- | --- |
| COc1ccc(-c2csc(NC(=O)c3ccccc3NS(=O)(=O)c3ccc(C)cc3)n2)cc1 [C5] | 11.1 | 75.9 | 301 | 6.3 | < 1.0 | – | – |
| O=C(Nc1nc(-c2ccccc2)cs1)c1ccncc1NS(=O)(=O)c1ccc(-c2ccccc2)cc1 [C9] | 17.7 | 88.5 | < 10 | 2.0 | < 1.0 | – | – |
| Cc1ccccc1S(=O)(=O)Nc1cnccc1C(=O)Nc1nc(-c2ccccc2)cs1 [C7] | 11.1 | 90.3 | 10647 | – | 50.0 | – | – |
| COc1ccc(S(=O)(=O)Nc2cnccc2C(=O)Nc2nc(-c3ccccc3)cs2)cc1 [C8] | 15.7 | 84.5 | 6745 | 1.6 | 54.1 | – | – |
| O=C(Nc1nc(-c2ccccc2)cs1)c1ccncc1NS(=O)(=O)c1ccc(N2CCCC2=O)cc1 [C10] | 44.5 | 62.5 | 3135 | 1.6 | 57.0 | – | – |
| Cc1ccc(S(=O)(=O)Nc2cc(Cl)c(Cl)cc2C(=O)Nc2nc(-c3ccccc3)cs2)cc1 [C4] | 22.2 | 89.3 | < 50 | 13.0 | <1.0 | – | – |
| O=C1CCCC2=C1C(c1[nH]ncc1Cl)N=C(Nc1nc3ccccc3o1)N2 (stereo not shown) [NCGC00238624] | – | – | – | – | – | 4.7 | competitive with respect to ATP and uncompetitive to galactose substrate |
| Cc1ccc(S(=O)(=O)Nc2cnccc2C(=O)Nc2nc(-c3ccccc3)cs2)cc1 [C2] | 14 | 83.5 | 7243 | 17.0 | 9.4 | – | – |
| Cc1ccc(-c2csc(NC(=O)c3ccccc3NS(=O)(=O)c3ccc(C)cc3)n2)cc1 [C6] | 14 | 81.0 | 356 | 2.6 | < 1.0 | – | – |
| Cc1ccc(S(=O)(=O)Nc2cc(C(F)(F)F)ccc2C(=O)Nc2nc(-c3ccccc3)cs2)cc1 [C3] | 15.9 | 92.9 | 822 | 15.0 | < 1.0 | – | – |
